Assay outcomes (PubChem BioAssay)
Sampled rows, rich in hits. Any-hit rate of the full collection: about 2.3%.
TRPC4 inh: inhibitors of mouse TRPC4 channel; HEK293 TRPC4beta/mu-opioid, DAMGO-evoked Fluo4 calcium flux; stronger effect = lower value; B-score at 10 µM; Q9QUQ5; hit rate 0.39% among 300,000; AID 2247;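 active = B-score over 3 SD under the library average, no early fluorescence shift, positive overall ratio signal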
Target sequence (Q9QUQ5 whole entry, looked up): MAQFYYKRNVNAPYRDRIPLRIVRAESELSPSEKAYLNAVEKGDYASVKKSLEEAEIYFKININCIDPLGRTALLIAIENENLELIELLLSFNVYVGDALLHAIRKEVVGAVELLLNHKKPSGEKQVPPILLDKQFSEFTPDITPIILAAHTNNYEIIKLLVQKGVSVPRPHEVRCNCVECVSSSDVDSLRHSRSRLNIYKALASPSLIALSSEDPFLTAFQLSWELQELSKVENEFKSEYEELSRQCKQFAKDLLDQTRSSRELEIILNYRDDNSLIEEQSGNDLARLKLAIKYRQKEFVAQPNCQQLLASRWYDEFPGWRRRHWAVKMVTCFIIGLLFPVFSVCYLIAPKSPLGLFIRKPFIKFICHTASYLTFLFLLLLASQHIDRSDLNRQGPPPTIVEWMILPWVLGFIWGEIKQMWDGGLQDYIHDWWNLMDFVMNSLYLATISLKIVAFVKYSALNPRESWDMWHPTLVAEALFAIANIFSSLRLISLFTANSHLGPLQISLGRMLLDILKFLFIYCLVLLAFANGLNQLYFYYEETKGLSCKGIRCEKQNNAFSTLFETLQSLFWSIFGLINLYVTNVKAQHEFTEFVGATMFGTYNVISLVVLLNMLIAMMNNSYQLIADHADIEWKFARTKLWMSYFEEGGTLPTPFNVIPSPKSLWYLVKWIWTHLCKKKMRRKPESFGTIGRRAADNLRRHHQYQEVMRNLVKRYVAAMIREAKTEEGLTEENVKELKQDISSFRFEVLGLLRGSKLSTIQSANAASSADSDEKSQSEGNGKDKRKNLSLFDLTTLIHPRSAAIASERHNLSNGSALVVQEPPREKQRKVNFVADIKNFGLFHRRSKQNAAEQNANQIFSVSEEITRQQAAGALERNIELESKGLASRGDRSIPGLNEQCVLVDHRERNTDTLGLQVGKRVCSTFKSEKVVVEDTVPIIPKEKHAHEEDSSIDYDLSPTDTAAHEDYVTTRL
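test system = HEK293 cells with stable TRPC4beta plus mu-opioid receptor expression | detection = Fluo4 Ca2+ flux fluorescence | read-out = integrated fluorescence ratio relative to baseline, converted to per-well B score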
TRPC4 act: activators of mouse TRPC4 channel; Q9QUQ5; HEK293 TRPC4beta/mu-opioid, Fluo4 calcium fluorescence; stronger effect = higher value; B-score at 10 µM; hit rate 0.49% among 310,000;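 active = B-score above 5 SD of library B-scores, and initial fluorescence ratio not above library mean plus 5 SD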;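 note: positive B-score marks a calcium rise read as TRPC4 activation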
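System – HEK293 cells stably co-expressing mouse TRPC4beta and mu-opioid receptor · Signal – Fluo4 calcium-sensitive dye fluorescence, kinetic, 1 Hz baseline · Benchmarks – buffer (low) and maximal DAMGO (high) · Read-out – B score of integrated fluorescence ratio per well · Incubation – dye loading 45 min room temperature, 110 s kinetic read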
TRPC6 activator: activators of mouse TRPC6 channel | HEK293-TRPC6 membrane potential dye fluorescence; stronger effect = higher value | B-score at 10 µM | hit rate 0.13% among 310,000 | AID 2550;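 active = B-score of the integrated fluorescence ratio above library mean plus 3 SD, and starting fluorescence ratio within library mean plus 5 SD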;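 note: higher score means more depolarization so channel activation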
TRPC6 inhibitor: mouse TRPC6 channel inhibition; Q61143; HEK293-TRPC6, membrane potential dye, ACh-evoked depolarization; stronger effect = lower value; B-score at 10 µM; hit rate 1.1% among 310,000;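 active = B-score under library mean minus 3 SD, initial fluorescence not abnormally high, positive integrated signal ratio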;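 note: B-score derived from integrated fluorescence ratio over the kinetic read; more negative B-score means stronger inhibition of depolarization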
TRPC4 PAM: allosteric potentiators of mouse TRPC4 channel | HEK293 TRPC4beta/mu-opioid, DAMGO EC20, Fluo-4 Ca2+ flux; stronger effect = higher value | B-score at 10 µM | hit rate 0.42% among 310,000 | AID 2227;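 active = B-score of calcium response area above 5 SD of library B-scores, with initial fluorescence ratio within 5 SD of library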;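 note: B-score of integrated fluorescence ratio over time as area under calcium response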
TRPC4 spec 2: mouse TRPC4 off-target activity of TRPC6 inhibitors, second screen; shares compounds with TRPC6 inhibitor; HEK293 TRPC4/MOR, membrane potential dye fluorescence; channel activated by saturating DAMGO dose; inhibition, % at 10 µM; hit rate 42% among 920; AID 2776;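 active = compounds whose fluorescence signal differed from control wells by over 3 SD, either direction, in both duplicate plates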
TRPC4 spec: mouse TRPC4 off-target activity of TRPC6 inhibitors | shares compounds with TRPC6 inhibitor | HEK293 TRPC4/mu-opioid, membrane potential fluorescence | activity change, negative = inhibition, % at 10 µM | hit rate 61% among 920;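 active = rise or fall in signal beyond 3 SD of buffer-only wells in both replicate plates, either sign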;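 note: integrated kinetic ratio of fluorescence range over baseline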
HEK293 MPD ctr 2-1: parental HEK293 nonspecific activity of TRPC6 inhibitors, second screen. AID 2779. hit rate 31% among 920. parental HEK293 membrane potential dye fluorescence; maximal acetylcholine challenge after compound addition. signal change vs control, % at 10 µM. shares compounds with TRPC6 inhibitor;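 active = membrane potential signal moving either way by over 3 SD of the maximum-effect control, in both duplicate plates, meaning non-specific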
HEK293 MPD ctr-1: checks TRPC6 inhibitor effects in parental HEK293 cells; shares compounds with TRPC6 inhibitor; parental HEK293 membrane potential dye fluorescence; membrane potential signal change, % at 10 µM; hit rate 60% among 920; AID 2780;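 active = membrane potential signal shifting up or down by more than 3 SD of buffer-only wells, on both duplicate plates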
HEK293 MPD ctr-2: parental HEK293 nonspecific activity of TRPC6 modulators; shares compounds with TRPC6 inhibitor; membrane potential dye fluorescence; membrane potential signal change, % at 10 µM; hit rate 51% among 2,400; AID 488924;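 active = membrane potential signal moves up or down beyond 5 SD from buffer-only wells, on both duplicate plates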
HEK293 MPD ctr 2-2: second counter-screen for TRPC6 modulators: effect in parental HEK293 cells; shares compounds with TRPC6 inhibitor; membrane potential dye fluorescence; after compound, maximal acetylcholine stimulation; inhibition, % at 10 µM; hit rate 14% among 2,400;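 active = membrane potential signal drops by more than 5 SD from the mean control signal, in both duplicate plates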;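 note: plate controls were acetylcholine ECmax control wells for no effect and buffer only wells for full effect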
TRPC4 ctr mod: mouse TRPC4 off-target activity of TRPC6 modulators; hit rate 69% among 2,400; percent change from control (negative = decrease, positive = increase), % at 10 µM; shares compounds with TRPC6 inhibitor; HEK293 TRPC4/mu-opioid, membrane potential fluorescence; AID 488927;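 active = membrane potential signal moved up or down beyond 5 SD of buffer control wells, in both duplicate plates, actives on both sides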;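 note: plate controls were assay buffer wells for no effect and DAMGO maximal-effect wells for full effect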
TRPC4/MOR inh 2: mouse TRPC4 off-target activity of TRPC6 modulators, second screen; shares compounds with TRPC6 inhibitor; HEK293 TRPC4/mu-opioid, membrane potential dye fluorescence; stimulated with maximal-effect DAMGO; inhibition, % at 10 µM; hit rate 55% among 2,400; AID 488928;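 active = drop in membrane potential signal beyond 5 SD of the control wells in both duplicate plates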;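 note: TRPC4 counter screen for TRPC6 hits run under conditions tuned for TRPC6 not TRPC4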
TRPC6 block conf: mouse TRPC6 inhibitor confirmation; shares compounds with TRPC6 inhibitor; HEK293-TRPC6, membrane potential dye, ACh-evoked depolarization; inhibition, % at 10 µM; hit rate 43% among 3,300; AID 488960;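 active = fluorescence ratio falls more than 5 SD below the full-stimulation control mean, in both duplicate runs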;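 note: integrated fluorescence ratio of peak minus minimum over baseline after agonist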
TRPC6 act conf: mouse TRPC6 activator confirmation. shares compounds with TRPC6 inhibitor. HEK293-TRPC6 membrane potential dye fluorescence, FDSS. activation, % at 10 µM. hit rate 11% among 2,800;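 active = ratio signal rise beyond 5 SD above unstimulated control wells' mean, seen in both duplicate runs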;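 note: plate controls were buffer EC0 wells for no effect and acetylcholine ECmax response for full effect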
* marks the source's active call; other numbers are inactive results; i = inactive; . = no result given; + = active, no number.

SMILES	TRPC4 inh	TRPC4 act	TRPC6 activator	TRPC6 inhibitor	TRPC4 PAM	HEK293 MPD ctr-2	HEK293 MPD ctr 2-2	TRPC4 ctr mod	TRPC4/MOR inh 2	TRPC6 block conf	TRPC6 act conf	others
Clc1ccc(-c2cn(-c3ccccc3)c3[n+]2CCS3)cc1	i	i	i	-7.4*	i	-96%*	58%*	-16%*	i	48%*	i
CN(C)CCCN(C(=O)c1ccco1)c1nc2ccc(F)cc2s1	i	i	i	-5.6*	i	-150%*	78%*	-39%*	84%*	64%*	i
O=C(c1ccc(COc2ccccc2Cl)o1)N1CCCC1	i	i	i	i	i	.	.	.	.	.	.
O=C(CCN1CCOCC1)N1c2ccccc2Sc2ccc(Cl)cc21	i	i	i	-5.2*	i	i	75%*	14%*	i	50%*	.
O=C1CCC([N+](=O)[O-])C(c2ccccc2C(F)(F)F)N1 (stereo unspecified)	i	i	i	-5.1*	i	i	i	i	i	i	i
CCN1CCN(CCCNC(=O)c2ccc3c(c2)N(Cc2ccc(C)cc2)CCS3)CC1	i	i	i	-5.2*	i	i	i	i	74%*	57%*	i
COc1ccccc1C(=O)NNC(=O)C(=O)NC1CCCCC1	i	i	i	i	i	.	.	.	.	.	.
Cc1cccc(N2CCN(C(=O)c3ccc4c(c3)NC(=O)C(CSCc3cccc(F)c3)N4)CC2)c1C (stereo unspecified)	i	i	i	i	i	.	.	.	.	.	.
CCCN(CCC)CCCNC(=S)Nc1ccc2nc(N3CCN(CC)CC3)cc(C)c2c1	i	i	i	i	i	.	.	.	.	.	.
Cc1ccc(-c2nc(N3CCN(C)CC3)c3ccccc3n2)cc1	i	i	i	-9*	i	.	.	.	.	i	i	TRPC4 spec 2=i;TRPC4 spec=-21%*;HEK293 MPD ctr 2-1=i;HEK293 MPD ctr-1=-360%*
Cc1ncc(C[n+]2csc(CCOC(=O)CC34CC5CC(CC(C5)C3)C4)c2C)c(N)n1	i	i	i	i	i	.	.	.	.	.	.
CSCC(C)N1CCC(N2CCC(C(=O)NCc3ccccn3)CC2)CC1 (stereo unspecified)	i	i	i	i	i	.	.	.	.	.	.
Cc1ccc(-n2cc(CNCCN3CCOC3=O)c(-c3cccc(C)c3)n2)cc1	i	i	i	-5.8*	i	i	i	10%*	58%*	i	i
